Data from the RNAGym collection of RNA variant scans (doi:10.1126/science.aae0568).
Variants at the floor of the assay were thinned out.

B1: tRNA (parent)
chain: GUUCCGUUGGCGUAAUGGUAACGCGUCUCCCUCCUAAGGAGAAGACUGCGGGUUCGAGUCCCGUACGGAACG

Variants of: B1
Experiment: yeast fitness relative to wild type (ratio to wild type); higher = fitter; tRNA-Arg(CCU), competitive growth, 37 C, YPD
Procedure, shortened: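 Start and end populations of a pooled competition were compared by 100-nucleotide paired-end sequencing of gene amplicons. The Saccharomyces cerevisiae strains carried tRNA-Arg(CCU) gene variants at the native genomic locus, synthesised with a 3% per-site mutation rate at 69 sites, and competed in YPD at 37°C for 24 hours in six parallel replicates. Darwinian fitness relative to wild type was based on the change in genotype frequencies. Genotypes required ≥ 100 starting reads, and estimates < 0.5 were set to 0.5.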

Going from U28G C29A G56A to A69C A70U, the yeast fitness rises from ≤ 0.5 to 1.05.

First: C5A A15G G18C C29A U54A A65C
Second: U16C C49U A70U
The yeast fitness of the first is lower: ≤ 0.5 for the first, 0.745 for the second.

Going from U47C C55U to G25C C55G, the yeast fitness falls from 0.796 to ≤ 0.5.

U26C G50A U59A G67C and U13C C34G C55A cannot be ordered by yeast fitness: ≤ 0.5 for the first, ≤ 0.5 for the second.

C30U A36C A69U and A14G G56A G67C cannot be ordered by yeast fitness: ≤ 0.5 for the first, ≤ 0.5 for the second.

First: U2A C33G A36C
Second: G18A A57G
The yeast fitness of the first is lower: ≤ 0.5 for the first, 0.854 for the second.

First: C4A U28C A42G A65U A69C
Second: G39C G51A
The yeast fitness of the first is lower: ≤ 0.5 for the first, 0.739 for the second.

Compared with C31G U32G C55A C62G A65U, A20C A57G is higher in yeast fitness: 0.688 for the first, 0.757 for the second.

Going from A36C C62U to G18C C49U, the yeast fitness rises from 0.583 to 0.607.

First: U3C A21C A65C
Second: G9C C27A A70G
The yeast fitness of the first is lower: ≤ 0.5 for the first, 0.539 for the second.

Compared with A21C A42U G58A, A15U G38C G51C A70C is lower in yeast fitness: 0.549 for the first, ≤ 0.5 for the second.

A21C C46U C61G and G10A A69C A70C cannot be ordered by yeast fitness: ≤ 0.5 for the first, ≤ 0.5 for the second.

First: G17A C30U C49U
Second: U26A A65U G67A
The yeast fitness of the first is lower: ≤ 0.5 for the first, 0.62 for the second.

Going from A14C C49A to G9A A20G U64C, the yeast fitness rises from 0.562 to 0.674.

Going from C5G A20U G41C to C24A U59G C62U A70G, the yeast fitness rises from ≤ 0.5 to 0.54.

Going from C24U C60A to C55U G58A G67A, the yeast fitness rises from 0.527 to 0.546.

First: A21C C27U G50A
Second: U3A C11G C31G C62A
The yeast fitness of the first is higher: 0.571 for the first, ≤ 0.5 for the second.

Compared with A15G C33G G51A, A21C A37U is lower in yeast fitness: 0.665 for the first, 0.646 for the second.

Compared with U8A G56A G67C, G23A A69C is higher in yeast fitness: ≤ 0.5 for the first, 0.793 for the second.

A20G U28G A69U and C27A C61U G68C cannot be ordered by yeast fitness: ≤ 0.5 for the first, ≤ 0.5 for the second.

Compared with C4U U7A U54G, C62G A70U is higher in yeast fitness: ≤ 0.5 for the first, 0.637 for the second.

U26G A36C C66A and C11G A42C G68C cannot be ordered by yeast fitness: ≤ 0.5 for the first, ≤ 0.5 for the second.

First: C4A A15C U35A C49A
Second: C5G G68C
The yeast fitness of the first is lower: 0.545 for the first, 0.826 for the second.

Going from G10A C22G C27U G56A C66G to C5U U8C C31G C33G C34U G68A, the yeast fitness falls from 0.504 to ≤ 0.5.

First: C11A A14G U19G A43C U53A C66U
Second: C4G G9C G10A C24U
The yeast fitness of the first is higher: 0.601 for the first, ≤ 0.5 for the second.

C11U C24A C34U A37U G39C A40U G52A C55G and U13C C33A A36U cannot be ordered by yeast fitness: ≤ 0.5 for the first, ≤ 0.5 for the second.

Compared with U2A C30U A42G C60G C62G A65G, G17A G41A C60G A65G is lower in yeast fitness: 0.595 for the first, ≤ 0.5 for the second.

First: G10A C24G
Second: U3G C5G U19C
The yeast fitness of the first is higher: 0.517 for the first, ≤ 0.5 for the second.

Compared with C24G U28G C46G, C4U C30A G39C is higher in yeast fitness: ≤ 0.5 for the first, 0.598 for the second.

Going from A15G U53A to C30G A40C C55A G58C A65U A70U, the yeast fitness rises from 0.667 to 0.769.

U54C C55G A57U C62U and C24U C29A U32A C46G A70U cannot be ordered by yeast fitness: ≤ 0.5 for the first, ≤ 0.5 for the second.

Going from A37U G58A G68A to U2G A36G A40U A43U G56C A57U, the yeast fitness falls from 0.588 to ≤ 0.5.

C5A C24G C29G A40C and C31G G56C C61A cannot be ordered by yeast fitness: ≤ 0.5 for the first, ≤ 0.5 for the second.

First: U8G C30U C31G G39A A45U G52A
Second: C55A A57C G68C
The yeast fitness of the first is higher: 0.567 for the first, 0.5 for the second.

Compared with G25A G52A A70U, C4G U8A C22U C46G G63A is lower in yeast fitness: 0.666 for the first, ≤ 0.5 for the second.

C4G A45U C62U G68A and C33G G51C C66G G67C cannot be ordered by yeast fitness: ≤ 0.5 for the first, ≤ 0.5 for the second.

First: C5U C46U A57G A70C
Second: G50C A57U
The yeast fitness of the first is lower: ≤ 0.5 for the first, 0.63 for the second.

Compared with G51A C55U, C22U G23A C61A is lower in yeast fitness: 0.633 for the first, 0.58 for the second.

First: U2A C5U C24U U54C G58A
Second: C5G A42U G67A
The yeast fitness of the first is higher: 0.569 for the first, 0.532 for the second.

U3C G9A A57G A65U and C5G G17C G23C C33G A43C cannot be ordered by yeast fitness: ≤ 0.5 for the first, ≤ 0.5 for the second.

U16G C31U A42U G56C and U7A A45C G68A cannot be ordered by yeast fitness: ≤ 0.5 for the first, ≤ 0.5 for the second.

Compared with U13A C22G C24G A36U A40C, C33A G44A A70C is lower in yeast fitness: 0.58 for the first, 0.547 for the second.

Compared with A14C C46U U53A, U7G C31U U47C is higher in yeast fitness: ≤ 0.5 for the first, 0.536 for the second.

A14U C22U A40U G44C and A14U C24U G48C C62U A70C cannot be ordered by yeast fitness: ≤ 0.5 for the first, ≤ 0.5 for the second.

First: C11G G17C C29U G51A C62U A69C
Second: C30U U47A G67C
The yeast fitness of the first is lower: ≤ 0.5 for the first, 0.567 for the second.

Compared with U13A C49A G63A, G44A C46U A70C is higher in yeast fitness: ≤ 0.5 for the first, 0.809 for the second.

Compared with G17C G48U, U13C A70G is higher in yeast fitness: ≤ 0.5 for the first, 1.03 for the second.

Going from C5U C30U A40U to U2G U7C U28A, the yeast fitness falls from 0.567 to ≤ 0.5.

First: C24G C62U
Second: A20C A65G
The yeast fitness of the first is lower: 0.562 for the first, 0.936 for the second.

Compared with C30A U54C, U2C A15C A20C A65U is lower in yeast fitness: 0.811 for the first, 0.52 for the second.

Compared with G39C A65G, C29U A42U is higher in yeast fitness: 0.754 for the first, 0.769 for the second.

First: C4A U16C C27G A42G U53A
Second: G44A C46A G52A C66U
The yeast fitness of the first is lower: ≤ 0.5 for the first, 0.62 for the second.

C5U A14G C24U U32G A43G C66U and G9A A15U C22A G25A G48A cannot be ordered by yeast fitness: ≤ 0.5 for the first, ≤ 0.5 for the second.

Going from C31G G58A to A42U A57C A69C, the yeast fitness falls from 0.785 to ≤ 0.5.

C11G A20C C55A G67C and U32G A37C A57C G63A cannot be ordered by yeast fitness: ≤ 0.5 for the first, ≤ 0.5 for the second.

First: A21U C22U U32A G39A G51A A65U
Second: U19A A45C
The yeast fitness of the first is lower: ≤ 0.5 for the first, 0.726 for the second.

C4G G9C G41A C61U and A36C G48C U53C A70C cannot be ordered by yeast fitness: ≤ 0.5 for the first, ≤ 0.5 for the second.

First: U7A G23A C29A
Second: C46U C49A C62U
The yeast fitness of the first is lower: 0.531 for the first, 0.555 for the second.

First: A21G C22U G41C
Second: G6C U8C C33U A43G G58A C60U
The yeast fitness of the first is higher: 0.66 for the first, ≤ 0.5 for the second.

First: C5G G41C
Second: C11U C46U G56C A69U
The yeast fitness of the first is higher: 0.736 for the first, ≤ 0.5 for the second.

Going from C4G G52C A57C G63C to U32C C55G, the yeast fitness rises from ≤ 0.5 to 0.629.

C30G U47G and G10A U16C A36G G48C cannot be ordered by yeast fitness: ≤ 0.5 for the first, ≤ 0.5 for the second.

U3C G9C C11U C30G A43C C55U and C5U G12A C22U C33U cannot be ordered by yeast fitness: ≤ 0.5 for the first, ≤ 0.5 for the second.

C4G C11U U19A U32A A37U U64C and G18C C22U C31A C61G cannot be ordered by yeast fitness: ≤ 0.5 for the first, ≤ 0.5 for the second.

Compared with C5A A20C C22A A36C A69U, U8A G23C is lower in yeast fitness: 0.587 for the first, ≤ 0.5 for the second.

First: C24A C27G
Second: A15G A37U C62A
The yeast fitness of the first is higher: 0.571 for the first, ≤ 0.5 for the second.

G25A C29A A43C A57C and C5U C33A A36C A37C A43G cannot be ordered by yeast fitness: ≤ 0.5 for the first, ≤ 0.5 for the second.

C11A G12C U53G A65U and G12C U28A A37G G38A A45U A70G cannot be ordered by yeast fitness: ≤ 0.5 for the first, ≤ 0.5 for the second.

Compared with A21G C66A, C33G C60U is lower in yeast fitness: 0.701 for the first, ≤ 0.5 for the second.

C4G C49G G67A and C4U C11A A37C C49U C60G A70C cannot be ordered by yeast fitness: ≤ 0.5 for the first, ≤ 0.5 for the second.

A15C C24G A45G and A21C C31A C33G C46A cannot be ordered by yeast fitness: ≤ 0.5 for the first, ≤ 0.5 for the second.

G6A G38A A40C G56A C60U C61G and C5U U16A G38A A42G cannot be ordered by yeast fitness: ≤ 0.5 for the first, ≤ 0.5 for the second.

C5U U13A G18C C30G A37U C46U and A14G A36G A43C A65U cannot be ordered by yeast fitness: ≤ 0.5 for the first, ≤ 0.5 for the second.

Going from C5A C31U C34U C60G G63A to C46G G52A, the yeast fitness rises from ≤ 0.5 to 0.843.

Compared with C29G A45G A69C A70C, A21C A65C is higher in yeast fitness: ≤ 0.5 for the first, 0.677 for the second.

C29A C31G G39A G48C and G18A C33G C34G cannot be ordered by yeast fitness: ≤ 0.5 for the first, ≤ 0.5 for the second.

C11G U13G G56A A69C and C5U C22U C31U C49A U59C cannot be ordered by yeast fitness: ≤ 0.5 for the first, ≤ 0.5 for the second.

U7C U35C G52A and G9A C22G U35C A70G cannot be ordered by yeast fitness: ≤ 0.5 for the first, ≤ 0.5 for the second.

Going from C4G G17A G52A to C34U C55A A70U, the yeast fitness rises from ≤ 0.5 to 0.619.

C11A C31A G68C and C5G A14C C30U cannot be ordered by yeast fitness: ≤ 0.5 for the first, ≤ 0.5 for the second.

First: C5U G56C A65U A70G
Second: U8G U16C
The yeast fitness of the first is lower: ≤ 0.5 for the first, 0.6 for the second.

C11G G52C G67C and U2C G18A C24U A42G G68A cannot be ordered by yeast fitness: ≤ 0.5 for the first, ≤ 0.5 for the second.

Going from C5A C11G C33A G38A to C11U C22G G52C G56U, the yeast fitness falls from 0.552 to ≤ 0.5.

In the case of C11U A43U A45C G67C, the yeast fitness is reported as ≤ 0.5.
